Data reported in article PMC7392372 (Bioorganic & medicinal chemistry letters, 2018).

Experiments:
[1] = Pharmacokinetics in CD-1 mice; assay type: in vivo; conditions: po 10 mg/kg, n=3
In short: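 CD-1 mice received a single 10 mg/kg oral dose, n = 3. AUC0−∞ (h·ng/mL) was reported together with t1/2, Cmax, Vss, CLp and F%. For oral bioavailability, an intravenous arm dosed at 2 mg/kg was also run.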

BRD4 (BD1,2) = BRD4 (BD1,2) (Homo sapiens, UniProt O60885); test: BROMOScan competitive binding affinity, BRD4; conditions: for fold decrease of potency in binding affinity (Kd): relative to 17; for fold improvement in Kd values: relative to smaller 2-substitutions (13, 14)

Row | fold decrease of potency in binding affinity (Kd) (BRD4 (BD1,2)) | fold improvement in Kd values (BRD4 (BD1,2)) | Structure (SMILES) | further results
1 | 2–3 fold | – | Cc1noc(C)c1-c1ccc2nc(N3CCN(CCN(C)C)CC3)nc(N(C)Cc3cccc(Cl)c3)c2c1 [compound 57] | –
2 | ~ 12 fold | – | Cc1noc(C)c1-c1ccc2c(NCc3cccc(Cl)c3)nc(N3CCN(CCN(C)C)CC3)nc2c1 [compound 40] | –

Second part, the compound before the results:

Row | Structure (SMILES) | fold decrease of potency in binding affinity (Kd) (BRD4 (BD1,2)) | fold improvement in Kd values (BRD4 (BD1,2)) | further results
3 | CN(C)CCN1CCN(c2nc(NCc3cccc(Cl)c3)c3cc(-c4ccc(=O)n(C)c4)ccc3n2)CC1 [compound 48] | – | – | AUC0−∞ [1]: no exposure
4 | Cc1noc(C)c1-c1ccc2nc(N3CCN(CCN(C)C)CC3)nc(NCc3ccc(Cl)cc3)c2c1 [compound 51] | ~ 9 fold | – | –
5 | Cc1noc(C)c1-c1ccc2nc(N(C)CCN(C)C)nc(NCc3cccc(Cl)c3)c2c1 [compound 15] | – | ~ 20 fold | –
6 | Cc1noc(C)c1-c1ccc2nc(N3CCN(C)CC3)nc(NCc3cccc(Cl)c3)c2c1 [compound 16] | – | ~ 20 fold | –
